According to ChEMBL document CHEMBL4020703, “Epigallocatechin-3-gallate inhibits bacterial virulence and invasion of host cells” (Bioorg Med Chem, 2017):
Activity calls are given as the source filed them. The rule behind the calls is not given here.

Key:
[1] = system: Salmonella enterica subsp. enterica serovar Typhimurium; assay: Inhibition of SPI-1 T3SS in Salmonella typhimurium assessed as reduction in SPI-1 T3SS substrates by measuring SipC protein level at 5 to 100 uM after 4 hrs by Coomassie staining based SDS-PAGE method
Outline: (§1)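 Overnight S. Typhimurium cultures were diluted 1:30 into LB (10 g/L NaCl) and grown 4 h with or without compound. Culture supernatant (1 mL) was precipitated overnight at 4 °C with TCA (10% final). Pellets were spun at 14,000 rpm for 30 min, acetone-washed, and dried. Proteins were resolved on 4–20% SDS-PAGE, Coomassie-stained, and imaged.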

[2] = system: Salmonella enterica subsp. enterica serovar Typhimurium; assay: Inhibition of SPI-1 T3SS in Salmonella typhimurium assessed as reduction in SPI-1 T3SS substrates by measuring SipB protein level at 5 to 100 uM after 4 hrs by Coomassie staining based SDS-PAGE method; outline: as §1
[3] = system: Salmonella enterica subsp. enterica serovar Typhimurium; assay: Inhibition of SPI-1 T3SS in Salmonella typhimurium assessed as reduction in SPI-1 T3SS substrates by measuring FliD protein level at 5 to 100 uM after 4 hrs by Coomassie staining based SDS-PAGE method; outline: as §1
[4] = system: Salmonella enterica subsp. enterica serovar Typhimurium; assay: Inhibition of SPI-1 T3SS in Salmonella typhimurium assessed as reduction in SPI-1 T3SS substrates by measuring SopB protein level at 5 to 100 uM after 4 hrs by Coomassie staining based SDS-PAGE method; outline: as §1
[5] = system: Salmonella enterica subsp. enterica serovar Typhimurium; assay: Inhibition of SPI-1 T3SS in Salmonella typhimurium assessed as reduction in SPI-1 T3SS substrates by measuring SipA protein level at 5 to 100 uM after 4 hrs by Coomassie staining based SDS-PAGE method; outline: as §1
[6] = system: Salmonella enterica subsp. enterica serovar Typhimurium; assay: Inhibition of SPI-1 T3SS in Salmonella typhimurium assessed as reduction in SPI-1 T3SS substrates by measuring FliC protein level at 5 to 100 uM after 4 hrs by Coomassie staining based SDS-PAGE method; outline: as §1
Salmonella typhimurium [7] = assay: Effect on growth of Salmonella typhimurium at 100 uM; conditions: salmonella enterica subsp. enterica serovar typhimurium
Salmonella typhimurium [8] = assay: Effect on SopE2-CPG2-HA fusion protein expression expressed in Salmonella typhimurium at 0.39 to 100 uM after 4 hrs by Western blot method; assay type: ADME; conditions: salmonella enterica subsp. enterica serovar typhimurium
Outline: (§2)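 SopE2-CPG2-HA reporter strain grown overnight at 37 °C in LB (10 g/L NaCl) with 50 μg/mL ampicillin, diluted 1:30, then grown 4 h with compound or DMSO/H2O control (<1% of volume). Bacterial lysates were examined for reporter level.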

Salmonella typhimurium [9] = assay: Effect on SopE2-CPG2-HA fusion protein expression expressed in Salmonella typhimurium using Glu-CyFur as substrate at 0.39 to 100 uM after 4 hrs by fluorescence assay; assay type: ADME; conditions: salmonella enterica subsp. enterica serovar typhimurium; outline: as §2
HeLa [10] = assay: Inhibition of SPI-1 T3SS in Salmonella typhimurium infected in human HeLa cells assessed as reduction in bacterial invasion at 100 uM after 30 mins by flow cytometry; assay type: cell-based; conditions: Salmonella enterica subsp. enterica serovar Typhimurium
Outline: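 Strain IR715 was pre-grown 4 h in LB (1/33 dilution) with compound or DMSO, then added to HeLa cells (DMEM/10% FBS) at MOI 10 with compound. Plates were spun 5 min at 1000×g, infected 30 min at 37 °C, then given gentamicin 100 ug/mL for 30 min. Cells were fixed, saponin-permeabilised, stained with anti-Salmonella serum plus AlexaFluor 488 secondary, and 30,000 cells counted. Values normalised to DMSO; triplicate.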

HeLa [11] = assay: Inhibition of SPI-1 T3SS in Salmonella typhimurium infected in human HeLa cells assessed as reduction in bacterial invasion at 100 uM after 30 mins by immunofluorescence analysis; assay type: cell-based; conditions: Salmonella enterica subsp. enterica serovar Typhimurium
Outline: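 HeLa cells on glass coverslips were infected and stained as for the flow protocol (MOI 10, 30 min, gentamicin chase, anti-Salmonella serum/AlexaFluor 488), with nuclei counterstained by TOPRO-3. Extracellular bacteria were imaged without permeabilisation or gentamicin.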

[12] = Inhibition of SPI-1 T3SS in Salmonella typhimurium expressing SopE2-CPG2-HA fusion protein assessed as reduction in type 3 protein secretion using Glu-CyFur as substrate after 4 hrs by fluorescence assay; set-up: species or system Salmonella enterica subsp. enterica serovar Typhimurium
Outline: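 Reporter strain was grown 4 h at 37 °C with compound after a 1:30 dilution, and OD600 was checked. Culture supernatant was mixed with 50 mM Tris, 0.1 mM ZnCl2, pH 7.4, 0.1% Brij-97 and 10 μM Glu-CyFur. Fluorescence (ex 563/em 610 nm) was read kinetically for 2 h. Inhibition came from the rate versus DMSO/H2O control, and IC50 from an exponential decay fit.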

[13] = system: Salmonella enterica subsp. enterica serovar Typhimurium; assay: Inhibition of SPI-1 T3SS in Salmonella typhimurium assessed as reduction in SPI-1 T3SS substrates by measuring SopB protein level at 100 uM after 4 hrs by Coomassie staining based SDS-PAGE method; outline: as §1
[14] = system: Salmonella enterica subsp. enterica serovar Typhimurium; assay: Inhibition of SPI-1 T3SS in Salmonella typhimurium assessed as reduction in SPI-1 T3SS substrates by measuring SipC protein level at 100 uM after 4 hrs by Coomassie staining based SDS-PAGE method; outline: as §1
[15] = system: Salmonella enterica subsp. enterica serovar Typhimurium; assay: Inhibition of SPI-1 T3SS in Salmonella typhimurium assessed as reduction in SPI-1 T3SS substrates by measuring SipB protein level at 100 uM after 4 hrs by Coomassie staining based SDS-PAGE method; outline: as §1
[16] = system: Salmonella enterica subsp. enterica serovar Typhimurium; assay: Inhibition of SPI-1 T3SS in Salmonella typhimurium assessed as reduction in SPI-1 T3SS substrates by measuring FliD protein level at 100 uM after 4 hrs by Coomassie staining based SDS-PAGE method; outline: as §1
[17] = system: Salmonella enterica subsp. enterica serovar Typhimurium; assay: Inhibition of SPI-1 T3SS in Salmonella typhimurium assessed as reduction in SPI-1 T3SS substrates by measuring SipA protein level at 100 uM after 4 hrs by Coomassie staining based SDS-PAGE method; outline: as §1
[18] = system: Salmonella enterica subsp. enterica serovar Typhimurium; assay: Inhibition of SPI-1 T3SS in Salmonella typhimurium assessed as reduction in SPI-1 T3SS substrates by measuring FliC protein level at 100 uM after 4 hrs by Coomassie staining based SDS-PAGE method; outline: as §1

Compound | inhibition [1] | inhibition [2] | inhibition [3] | inhibition [4] | inhibition [5] | inhibition [6] | Activity (Salmonella typhimurium [7]) | Activity (Salmonella typhimurium [8]) | Activity (Salmonella typhimurium [9]) | inhibition (HeLa [10]) | inhibition (HeLa [11]) | IC50 [12] [µM] | inhibition [13] | inhibition [14] | inhibition [15] | inhibition [16] | inhibition [17] | inhibition [18]
O=C(O[C@@H]1Cc2c(O)cc(O)cc2O[C@@H]1c1ccc(O)c(O)c1)c1cc(O)c(O)c(O)c1 | Dose-dependent effect | Dose-dependent effect | Active | Dose-dependent effect | Dose-dependent effect | Active |  |  |  |  |  |  |  |  |  |  |  | 
O=C(N/N=C/c1cc(Br)cc(Br)c1O)c1ccc([N+](=O)[O-])cc1 | Active | Active | Active | Active | Active | Active |  |  |  |  |  |  |  |  |  |  |  | 
O=C(O[C@@H]1Cc2c(O)cc(O)cc2O[C@@H]1c1cc(O)c(O)c(O)c1)c1cc(O)c(O)c(O)c1 [EPIGALOCATECHIN GALLATE] | Dose-dependent effect | Dose-dependent effect | Active | Dose-dependent effect | Dose-dependent effect | Active | Non-Toxic | Non-Toxic | Non-Toxic | Active | Active | 2.15 |  |  |  |  |  | 
O=c1cc(-c2ccccc2)oc2cc(O)c(O)c(O)c12 | Active | Active | Active | Active | Active | Active |  |  |  |  |  |  |  |  |  |  |  | 
O=c1cc(-c2ccccc2)oc2cc(O)cc(O)c12 |  |  |  |  |  |  |  |  |  |  |  |  | inactive | inactive | inactive | inactive | inactive | inactive
